Experiment [1] can be described thus: Cytotoxicity against human Molt4/C8 cells after 2 days. It is filed as functional, cell-based. Particulars: MOLT-4, 48 h.
The subject of experiment [2] is CCRF-CEM. The experiment is described as follows: Cytotoxicity against human CEM cells after 2 days. It is filed as functional, cell-based. The note with it: for IC50: Homo sapiens, CCRF-CEM, 48 h.
The subject of experiment [3] is L1210. The experiment is described as follows: Cytotoxicity against mouse L1210 cells after 2 days. It is filed as functional, cell-based. The note with it: L1210, 48 h. In a few lines: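 L1210 cells at 300,000–500,000 cells/mL were added to an equal volume of diluted compound. After 2 days at 37 °C, cells were counted with a Coulter counter. IC50 is the concentration that inhibits proliferation by 50%.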

Experiment [4] relates to Punta Toro virus. The experiment is described as follows: Antiviral activity against Punta Toro virus infected in african green monkey Vero cells assessed as inhibition of virus induced cytopathic effect. It is filed as functional, organism-based. In a few lines: (§1)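 Confluent monolayers in 96-well plates were infected with 100 CCID50 of virus, with 1 h adsorption before residual virus was removed. Cultures were then kept with test compound at 200, 40 or 8 μM. Cytopathic effect was scored once it was complete in untreated infected controls.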
A general note: Cytopathic effects are the visible damage that an infection or toxin causes in cultured cells.

The subject of experiment [5] is Feline coronavirus. The experiment is described as follows: Antiviral activity against Feline coronavirus infected in CRFK cells assessed as inhibition of virus induced cytopathic effect. The experiment is classed as functional, organism-based. In a few lines:
as §1

The subject of experiment [6] is Human alphaherpesvirus 1. The experiment is described as follows: Antiviral activity against HSV1 KOS infected in human HEL cells assessed as inhibition of virus induced cytopathic effect. The experiment is classed as functional, organism-based. Put shortly: as §1
Experiment [7] relates to Vesicular stomatitis virus. The experiment is described as follows: Antiviral activity against VSV infected in human HEL cells assessed as inhibition of virus induced cytopathic effect. The experiment is classed as functional, organism-based.
Experiment [8] relates to Mammalian orthoreovirus 1. As to the kind of experiment: Antiviral activity against Reovirus 1 infected in african green monkey Vero cells assessed as inhibition of virus induced cytopathic effect. It is filed as functional, organism-based. Put shortly:
as §1

For experiment [9], the system named is Sindbis virus. As to the kind of experiment: Antiviral activity against Sindbis virus infected in african green monkey Vero cells assessed as inhibition of virus induced cytopathic effect. It is filed as functional, organism-based. In a few lines:
as §1

In experiment [10] the test system is Influenza A virus. As to the kind of experiment: Antiviral activity against influenza A H3N2 virus infected in […] cells assessed as inhibition of virus induced cytopathic effect. It is filed as functional, organism-based.
Experiment [11] relates to Vaccinia virus. The experiment is described as follows: Antiviral activity against Vaccinia virus infected in human HEL cells assessed as inhibition of virus induced cytopathic effect. The experiment is classed as functional, organism-based. Particulars: Orthopoxvirus vaccinia.
Experiment [12] relates to Human alphaherpesvirus 2. As to the kind of experiment: Antiviral activity against HSV2 G infected in human HEL cells assessed as inhibition of virus induced cytopathic effect. It is filed as functional, organism-based. Particulars: strain G. Put shortly:
as §1

The subject of experiment [13] is Influenza B virus. The experiment is described as follows: Antiviral activity against influenza B virus infected in MDCK cells assessed as inhibition of virus induced cytopathic effect. It is filed as functional, organism-based.
Experiment [14] has as its system Influenza A virus. As to the kind of experiment: Antiviral activity against influenza A H1N1 virus infected in […] cells assessed as inhibition of virus induced cytopathic effect. It is filed as functional, organism-based.
Experiment [15] deals with Human respirovirus 3. As to the kind of experiment: Antiviral activity against Parainfluenza virus 3 infected in african green monkey Vero cells assessed as inhibition of virus induced cytopathic effect. The experiment is classed as functional, organism-based. Put shortly: as §1

Activity calls are given as the source filed them. No cut-off for these calls is given here.

For `O=c1[nH]c2c(c(=O)n1[C@@H]1O[C@H](CO)[C@@H](O)[C@@H]1O)CCCC2`, the IC50 in experiment [1], in experiment [2] and in [3] was more than 500 µM each time.

With `CCOC(=O)c1c[nH]c(=O)n([C@@H]2O[C@H](CO)[C@@H](O)[C@@H]2O)c1=O`, the IC50 in experiment [1], in [2] and in [3] was more than 500 µM throughout.

Take `CC(=O)c1cnc2n(c1=O)[C@@H]1[C@H](O2)O[C@H](CO[Si](C)(C)C(C)(C)C)[C@H]1O[Si](C)(C)C(C)(C)C`: the concentration for half-maximal inhibition (IC50) in experiment [1] came to 7.9 µM; in experiment [2], 7.5 µM; in [3] it was 6 µM.

For `C/C(N)=C1/C=NC(=O)N([C@@H]2O[C@H](CO)[C@@H](O)[C@@H]2O)C1=O`, the half-maximal inhibitory concentration (IC50) in experiment [1] was 299 µM; in experiment [2] it was 217 µM; in [3] it was 211 µM.

Take `CC(=O)c1cnc2n(c1=O)[C@@H]1[C@H](O2)O[C@H](CO)[C@H]1O`: the results for the IC50 in experiment [1], in [2] and in [3] were 380 µM, 254 µM and 312 µM, respectively.

As for `O=c1nc2n(c3c1CCCC3)[C@@H]1[C@H](O2)O[C@H](CO)[C@H]1O`, the 50% inhibitory concentration (IC50) in [1], in experiment [2] and in [3] was more than 500 µM in each case.

As for `O=c1[nH]c(=O)n([C@@H]2O[C@H](CO)[C@@H](O)[C@@H]2O)c2c1CCCC2`, the IC50 in experiment [1], in [2] and in experiment [3] was more than 500 µM in each case.

In the case of `C/C(N)=C1/C=NC(=O)N([C@@H]2O[C@H](CO[Si](C)(C)C(C)(C)C)[C@@H](O[Si](C)(C)C(C)(C)C)[C@@H]2O)C1=O`, the results for the concentration for half-maximal inhibition (IC50) in experiment [1] and in [2] were 18 µM and 17 µM, respectively.

With `O=c1c2c(nc3n1[C@@H]1[C@H](O3)O[C@H](CO)[C@H]1O)CCCC2`, the half-maximal inhibitory concentration (IC50) in [1], in experiment [2] and in experiment [3] was more than 500 µM throughout.

Regarding `CC(C)(C)[Si](C)(C)OC[C@H]1O[C@H]2Oc3nc4c(c(=O)n3[C@H]2[C@@H]1O[Si](C)(C)C(C)(C)C)CCCC4`, the outcome in [4], in [5], in experiment [6], in [7], in [8] and in experiment [9] was inactive. In addition, the result in [10], in experiment [12], in experiment [13], in [14] and in experiment [15] was inactive. Also, the 50% inhibitory concentration (IC50) was determined as 129 µM in [1], 126 µM in experiment [2] and 201 µM in [3]. Also, the figures for the half-maximal effective concentration (EC50) result in experiment [2] (ccrf-cem) and in [11] were “Not Active” and 45 µM, respectively.

With `CC(C)(C)[Si](C)(C)OC[C@H]1O[C@H]2Oc3nc(=O)c4c(n3[C@H]2[C@@H]1O[Si](C)(C)C(C)(C)C)CCCC4`, the values for the IC50 in experiment [1], in [2] and in experiment [3] were 185 µM, 212 µM and 229 µM, respectively.

Turning to `CCOC(=O)c1cnc2n(c1=O)[C@@H]1[C@H](O2)O[C@H](CO)[C@H]1O`, the half-maximal inhibitory concentration (IC50) in experiment [1], in experiment [2] and in experiment [3] was more than 500 µM in each case.

In the case of `CC(=O)c1c[nH]c(=O)n([C@@H]2O[C@H](CO)[C@@H](O)[C@@H]2O)c1=O`, the IC50 in [1], in experiment [2] and in experiment [3] was more than 500 µM in each case.

As for `Nc1ccn([C@@H]2O[C@H](CO)[C@@H](O)[C@@H]2O)c(=O)n1` [CYTARABINE], the IC50 in experiment [2] and in [3] was 0.024 µM throughout.

In the case of `CN(C)/C=N\C1=N[C@@H]2[C@H](O1)O[C@H](CO[Si](C)(C)C(C)(C)C)[C@H]2O[Si](C)(C)C(C)(C)C`, the IC50 in experiment [1] was determined as 226 µM; in experiment [2], 215 µM; in [3] it was 254 µM.

In the case of `CN(C)/C=N\C1=N[C@@H]2[C@H](O1)O[C@H](CO)[C@H]2O`, the half-inhibitory concentration (IC50) in [1], in experiment [2] and in experiment [3] was more than 500 µM each time.

A word on the IC50: it is the midpoint of a concentration-inhibition curve. What is called EC50 is the concentration at which the effect is half-maximal.

The values are drawn from ChEMBL document CHEMBL1153735, “Synthesis and in vitro cytostatic activity of new beta-D-arabino furan[1',2':4,5]oxazolo- and arabino-pyrimidinone derivatives” (Eur J Med Chem, 2010).
